Data published in ChEMBL document CHEMBL4138245, “Design and synthesis of novel quinacrine-[1,3]-thiazinan-4-one hybrids for their anti-breast cancer activity” (Eur J Med Chem, 2018).
Calls of active or inactive are those of the source. The rule behind the calls is not given here.

What was measured:
[1] = system: MCF7; assay: Anticlonogenic activity against human MCF7 cells at 0.39 to 1.5 uM after 12 hrs by crystal violet staining based assay; assay type: functional, cell-based
Summary of the method: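 Clonogenic assay: 1000 cells/well seeded, treated after overnight attachment for 12 h, then medium replaced and cells grown until control colonies were large enough; colonies stained with crystal violet.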

[2] = system: MDA-MB-231; assay: Potency index, ratio of cisplatin IC50 to compound IC50 for antiproliferative activity against human MDA-MB-231 cells; assay type: functional
[3] = system: SK-BR-3; assay: Antiproliferative activity against human SK-BR-3 cells assessed as compound concentration required to show complete inhibition of cell viability up to 96 hrs by SRB assay; assay type: functional
[4] = system: CAMA-1; assay: Antiproliferative activity against human CAMA1 cells assessed as compound concentration required to show complete inhibition of cell viability up to 96 hrs by SRB assay; assay type: functional
[5] = system: 184B5; assay: Antiproliferative activity against human 184B5 cells assessed as compound concentration required to show complete inhibition of cell viability up to 96 hrs by SRB assay; assay type: cell-based; conditions: 184b5, 96 h
[6] = system: 184B5; assay: Antiproliferative activity against human 184B5 cells at 1 to 2 uM up to 96 hrs by SRB assay; assay type: cell-based; conditions: 184b5, 96 h
[7] = system: MCF7; assay: Cell cycle arrest in human MCF7 cells assessed as accumulation at S phase at 2 uM after 48 hrs by propidium iodide staining based flow cytometry; assay type: functional
Summary of the method: (§1)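 MCF7, MDA-MB231 and non-cancer 184B5 breast cells exposed to 2 μM for 48 h, then cell-cycle analysis by flow cytometry; duplicates, repeated three times.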

[8] = system: MCF7; assay: Cell cycle arrest in human MCF7 cells assessed as accumulation at sub-G1 phase at 2 uM after 48 hrs by propidium iodide staining based flow cytometry; assay type: functional; summary of the method: as §1
[9] = system: MDA-MB-231; assay: Cell cycle arrest in human MDA-MB-231 cells assessed as accumulation at sub-G1 phase at 2 uM after 48 hrs by propidium iodide staining based flow cytometry; assay type: functional; summary of the method: as §1
[10] = system: MDA-MB-231; assay: Inhibition of DNA replication in human MDA-MB-231 cells assessed as EdU incorporation at 2 uM pretreated for 48 hrs followed by EdU addition at final 45 mins of 48 hrs incubation time (reference value: 45 to 63%); assay type: functional; design: scale not given: the % may be the effect or the level left
[11] = target: Serine/threonine-protein kinase mTOR (Homo sapiens) (UniProt P42345); assay: Inhibition of mTOR phosphorylation at S2448 residue in human MCF7 cells at 2 uM after 6 hrs by Western blot method; assay type: cell-based
[12] = Selectivity index, ratio of compound concentration for cell killing activity in human MCF10A cells to compound concentration for cell killing activity in human MDA-MB-468 cells; assay type: toxicity, cell-based; conditions: MCF10A cells versus MDA-MB-468 cells, read-out: Selectivity Index
[13] = Selectivity index, ratio of compound concentration for cell killing activity in human 184B5 cells to compound concentration for cell killing activity in human CAMA1 cells; assay type: toxicity, cell-based; conditions: 184B5 cells versus CAMA1 cells, read-out: Selectivity Index
[14] = Selectivity index, ratio of compound concentration for cell killing activity in human 184B5 cells to compound concentration for cell killing activity in human MDA-MB-468 cells; assay type: toxicity, cell-based; conditions: 184B5 cells versus MDA-MB-468 cells, read-out: Selectivity Index
[15] = Selectivity index, ratio of compound concentration for cell killing activity in human 184B5 cells to compound concentration for cell killing activity in human LNCAP cells; assay type: toxicity, cell-based; conditions: 184B5 cells versus LNCAP cells, read-out: Selectivity Index

inhibition [11]: Active
SMILES: COc1ccc2nc3cc(Cl)ccc3c(NCCCN3C(=O)CCSC3c3cccs3)c2c1 (stereo not given)
Activity [1]: Active
Ratio IC50 [2]: 8.4
Activity [3]: 2 µM
Activity [4]: 2 µM
Activity [5]: 6 µM
Activity [6]: Non-Toxic
Activity [7]: Active
Activity [8]: Active
Activity [9]: Active
Activity [10]: 10%
selectivity ratio [12]: 3 to 6
selectivity ratio [13]: 3 to 6
selectivity ratio [14]: 3 to 6
selectivity ratio [15]: 3 to 6
